17 molecules from ChEMBL document CHEMBL1121569, “Analogues of chloramphenicol: circular dichroism spectra, inhibition of ribosomal peptidyltransferase, and possible mechanism of action” (J Med Chem, 1980) can be followed below.

A short description of data set [1]: Dissociation constant (pKa). In kind it is physicochemical.
Data set [2] concerns Escherichia coli. Nature of the data set: Evaluated for the concentration required for a 50% inhibition of N-acetyl-L-[14C] phenylalanylpuromycin formation. In kind it is functional. The essentials: (§1)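 Cell-free puromycin reaction with E. coli MRE-600 70S ribosomes (NH4Cl-washed, 4.0 A260 units) in 0.1 mL containing 0.05 M Tris-HCl pH 7.4, 0.1 M NH4Cl, 0.01 M MgCl2, 10 μg poly(U), 0.20 A260 unit N-Ac-[14C]Phe-tRNA, puromycin and inhibitor. Incubated at 37 °C for 30 min. Product extracted into ethyl acetate and counted by scintillation. Single-point inhibition was read at 8×10^-4 M.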

A short description of data set [3]: Evaluated for the inhibition constant determined from the Dixon and slope vs. inhibitor concentration plots. In kind it is functional, Escherichia coli. An outline of the steps: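 Ki values came from the E. coli MRE-600 70S ribosome puromycin reaction, using poly(U), N-Ac-[14C]Phe-tRNA and puromycin in Tris-HCl pH 7.4 with NH4Cl and MgCl2, at 37 °C for 30 min. Inhibitor concentration was varied. Ethyl acetate-extracted product was counted by scintillation. Ki was derived from Dixon plots built by linear regression and from slope versus inhibitor concentration plots.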

For data set [4], the system named is Escherichia coli. The data set can be described thus: Generation rate constant […] obtained from the inhibition of growth of Escherichia coli cells. The data set is classed as organism-based.
The test system of data set [5] is Escherichia coli. Nature of the data set: Evaluated for percent inhibition against N-acetyl-L-[14C] phenylalanylpuromycin formation at 8e-4M. In kind it is functional. The essentials: as §1

Usually pKa stands for the negative logarithm of the acid dissociation constant. Low readings indicate a group that gives up its proton readily, high ones a group that holds its proton tightly. In general, Ki refers to a dissociation constant, usually derived from enzyme kinetics or from competition with a known ligand. `CS(=O)(=O)NC(CO)C(O)c1ccc([N+](=O)[O-])cc1` (configuration not stated): in data set [1], the pKa was -0.6. The ID50 with Escherichia coli [2] was 200 µM. In data set [3], this molecule showed an inhibitory constant (Ki) of 1.1 µM.

For orientation: inhibition means how much of the control response was suppressed. A lower inhibition goes with a weak effect. Regarding `CCCC(=O)NC(CO)C(O)c1ccc([N+](=O)[O-])cc1` (configuration not stated), in data set [1], the pKa was determined as 4.82. Besides, the Log k with Escherichia coli [4] was 0.71. Besides, the inhibition in the data set with Escherichia coli [5] was 34%.

For the molecule `CC(=O)NC(CO)C(O)c1ccc([N+](=O)[O-])cc1` (configuration not stated), in data set [1], the pKa was found to be 4.76. For the same molecule, the Log k in the data set with Escherichia coli [4] turned out to be 0.48. Further, in the data set with Escherichia coli [5], the inhibition is 34%.

As for `O=C(NC(CO)C(O)c1ccc([N+](=O)[O-])cc1)C(Cl)(Cl)Cl` (configuration not stated), in data set [1], the pKa came to 0.65. Also, the Log k in the data set on Escherichia coli [4] was 0.75. Besides, the ID50 in the data set on Escherichia coli [2] is 250 µM. The same molecule gave an inhibition constant (Ki) in data set [3] of 3 µM.

For the molecule `O=C(N[C@H](CO)[C@H](O)c1ccc([N+](=O)[O-])cc1)C(Cl)Cl` [CHLORAMPHENICOL], the pKa in data set [1] turned out to be 1.29. The same molecule displayed an ID50 with Escherichia coli [2] of 30 µM. The molecule also gave a Ki in data set [3] of 1.6 µM.

In the case of `O=C(NC(CO)C(O)c1ccc([N+](=O)[O-])cc1)c1ccco1` (configuration not stated), the pKa in data set [1] turned out to be 3.12. Also, the inhibition in the data set with Escherichia coli [5] was 10%.

For `O=C(CCl)NC(CO)C(O)c1ccc([N+](=O)[O-])cc1` (configuration not stated), in data set [1], the pKa amounted to 2.86. This molecule also displayed a Log k in the data set on Escherichia coli [4] of 1.71. The ID50 in the data set on Escherichia coli [2] stood at 500 µM. For the same molecule, the inhibitory constant (Ki) in data set [3] was found to be 27 µM.

Consider `O=CNC(CO)C(O)c1ccc([N+](=O)[O-])cc1` (configuration not stated), for which, in data set [1], the pKa is 3.77. The inhibition in the data set on Escherichia coli [5] was found to be 10%.

With `O=C(NC(CO)C(O)c1ccc([N+](=O)[O-])cc1)C1CC1` (configuration not stated), in data set [1], the pKa was found to be 4.83. The molecule further yielded an inhibition in the data set with Escherichia coli [5] of 20%.

For `O=[N+]([O-])c1ccc(C(O)C(CO)NP(=O)(O)CCl)cc1` (configuration not stated), the pKa in data set [1] turned out to be 1.4. The inhibition in the data set with Escherichia coli [5] turned out to be 10%.

Consider `O=C(CF)NC(CO)C(O)c1ccc([N+](=O)[O-])cc1` (configuration not stated), for which the pKa in data set [1] was determined as 2.66. Moreover, the Log k in the data set on Escherichia coli [4] is recorded as 1.16. The inhibition in the data set with Escherichia coli [5] came out at 27%.

With `[N-]=[N+]=NCC(=O)NC(CO)C(O)c1ccc([N+](=O)[O-])cc1` (configuration not stated), the pKa in data set [1] was 3.03. In the data set with Escherichia coli [5], this molecule yielded an inhibition of 60%. In data set [3], the inhibition constant Ki stood at 22 µM.

With `O=C(CO)NC(CO)C(O)c1ccc([N+](=O)[O-])cc1` (configuration not stated), in data set [1], the pKa came to 3.83. In the data set with Escherichia coli [5], this molecule showed an inhibition of 10%.

Turning to `CCC(=O)NC(CO)C(O)c1ccc([N+](=O)[O-])cc1` (configuration not stated), the pKa in data set [1] was 4.88. For the same molecule, in the data set on Escherichia coli [5], the inhibition amounted to 39%.

As to `O=C(NC(CO)C(O)c1ccc([N+](=O)[O-])cc1)C1CCC1` (configuration not stated), the pKa in data set [1] is 4.79. This molecule also registered an inhibition in the data set with Escherichia coli [5] of 10%.

In data set [1], `N#CCC(=O)NC(CO)C(O)c1ccc([N+](=O)[O-])cc1` (configuration not stated) registered a pKa of 2.43. Moreover, the Log k in the data set on Escherichia coli [4] is listed as 0.14. In addition, the ID50 in the data set on Escherichia coli [2] was 350 µM. The molecule also showed a Ki in data set [3] of 1.7 µM.

In the data set with Escherichia coli [4], `O=C(NC(CO)C(O)c1ccc([N+](=O)[O-])cc1)C(Br)Br` (configuration not stated) came in with a Log k of 1.84. The same molecule gave an ID50 with Escherichia coli [2] of 70 µM. For the same molecule, the affinity in data set [3] corresponds to a Ki of 1 µM.
